Measured values reported in ChEMBL document CHEMBL4819117, “Probing cytochrome P450 (CYP) bioactivation with chloromethylindoline bioprecursors derived from the duocarmycin family of compounds” (Bioorg Med Chem, 2021).

What was measured:
CHO [1] = assay: Antiproliferative activity against wild type chinese hamster CHO cells deficit in CYPs assessed as inhibition of cell growth after 96 hrs by MTT assay; format: functional, cell-based; conditions: Cricetulus griseus
Method in brief: (§1)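 Cells kept as monolayers at 37 °C in 5% CO2: EJ-138 and RT112 in RPMI 1640 with 10% FBS, sodium pyruvate and 2 mM L-glutamine; CHO and CHO-1A1 in DMEM. Compounds were taken from DMSO stocks into medium over 0.001–100 μM, with final DMSO ≤0.1%. Exposure lasted 96 h, then MTT read-out. IC50 values are mean ± SD of at least three independent assays.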

RT-112 = assay: Antiproliferative activity against human RT112 cells proficient in CYP1A1 assessed as inhibition of cell growth after 96 hrs by MTT assay; format: functional, cell-based; conditions: RT-112, 96 h; method in brief: as §1
EJ [2] = assay: Antiproliferative activity against human EJ138 cells deficit in CYPs assessed as inhibition of cell growth after 96 hrs by MTT assay; format: functional, cell-based; method in brief: as §1
CHO [3] = assay: Antiproliferative activity against chinese hamster CHO cells transfected with CYP1A1 assessed as inhibition of cell growth after 96 hrs by MTT assay; format: functional, cell-based; conditions: Cricetulus griseus; method in brief: as §1
Cytochrome P450 1A1 [4] = target: T1, Cytochrome P450 1A1 (Homo sapiens, UniProt P04798); assay: Drug metabolism assessed as recombinant human CYP1A1-mediated metabolite M1 with m/z of 375.1 formation at 50 uM incubated for 1 hr in presence of reconstituted protein system by LC-MS analysis; format: ADME; conditions: recombinant enzyme
T1 sequence (P04798 whole entry): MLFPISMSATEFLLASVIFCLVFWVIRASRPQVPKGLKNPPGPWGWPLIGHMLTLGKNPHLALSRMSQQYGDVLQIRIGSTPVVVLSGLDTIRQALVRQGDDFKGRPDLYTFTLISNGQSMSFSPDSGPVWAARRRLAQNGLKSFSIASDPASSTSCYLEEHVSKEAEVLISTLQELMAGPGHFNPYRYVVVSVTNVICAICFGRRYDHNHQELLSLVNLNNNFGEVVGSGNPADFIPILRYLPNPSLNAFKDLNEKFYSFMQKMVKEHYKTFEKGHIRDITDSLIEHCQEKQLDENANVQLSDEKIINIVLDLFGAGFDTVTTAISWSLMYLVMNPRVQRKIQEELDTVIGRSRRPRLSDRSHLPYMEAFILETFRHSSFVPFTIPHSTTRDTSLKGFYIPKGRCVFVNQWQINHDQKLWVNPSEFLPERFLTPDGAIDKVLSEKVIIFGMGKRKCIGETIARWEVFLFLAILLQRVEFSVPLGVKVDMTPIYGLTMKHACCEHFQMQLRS
Method in brief: (§2)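 Substrate at 50 μM with human recombinant CYP1A1 in a reconstituted system: NADPH cytochrome P450 reductase plus freshly prepared DLPC (240 μM) in 100 mM potassium phosphate, pH 7.4. Mixture pre-warmed 3 min at 37 °C, started with NADPH (final 1 mM), incubated 1 h and extracted into dichloromethane. Analysis by reverse-phase HPLC with photodiode array detection and ESI+ quadrupole MS.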

Cytochrome P450 1A1 [5] = target: T1, Cytochrome P450 1A1; assay: Drug metabolism assessed as recombinant human CYP1A1-mediated metabolite M4 with m/z of 391.1 formation at 50 uM incubated for 1 hr in presence of reconstituted protein system by LC-MS analysis; format: ADME; conditions: recombinant enzyme; method in brief: as §2
EJ [6] = assay: Potentiation factor, ratio of IC50 for antiproliferative activity against human EJ138 cells preincubated for 1 hr with CYP null bactosomes to IC50 for antiproliferative activity against human EJ138 cells preincubated for 1 hr with human CYP1B1 expressing bactosomes; format: functional
Method in brief: (§3)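 Potentiation factor = IC₅₀ in EJ138 given control (CYP null) bactosome extract ÷ IC₅₀ with the named CYP isoform extract. Extracts came from 1 h, 37 °C incubations of 50 μM compound with 20 pmol bactosomes plus 2 mM NADPH, 1 mM MgCl₂, Tris-HCl pH 7.4. Cells were exposed 96 h and read by MTT.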

EJ [7] = assay: Potentiation factor, ratio of IC50 for antiproliferative activity against human EJ138 cells preincubated for 1 hr with CYP null bactosomes to IC50 for antiproliferative activity against human EJ138 cells preincubated for 1 hr with human CYP3A4 expressing bactosomes; format: functional; method in brief: as §3
EJ [8] = assay: Antiproliferative activity against human EJ138 cells assessed as inhibition of cell growth preincubated for 1 hr with human CYP1A1 expressing bactosomes measured after 96 hrs by MTT assay; format: functional, cell-based
Method in brief: (§4)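 Compound (50 μM) incubated 1 h at 37 °C with 20 pmol CYP bactosomes (CYP null, 1A1, 1A2, 1B1 or 3A4) in 2 mM NADPH, 1 mM MgCl₂, Tris-HCl pH 7.4. Metabolites were extracted with acetonitrile, centrifuged, and the supernatant dried and taken up in DMSO. EJ138 cells were exposed 96 h and growth read by MTT assay.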

EJ [9] = assay: Potentiation factor, ratio of IC50 for antiproliferative activity against human EJ138 cells preincubated for 1 hr with CYP null bactosomes to IC50 for antiproliferative activity against human EJ138 cells preincubated for 1 hr with human CYP1A2 expressing bactosomes; format: functional; method in brief: as §3
EJ [10] = assay: Antiproliferative activity against human EJ138 cells assessed as inhibition of cell growth preincubated for 1 hr with human CYP3A4 expressing bactosomes measured after 96 hrs by MTT assay; format: functional, cell-based; method in brief: as §4
EJ [11] = assay: Antiproliferative activity against human EJ138 cells assessed as inhibition of cell growth preincubated for 1 hr with human CYP1A2 expressing bactosomes measured after 96 hrs by MTT assay; format: functional, cell-based; method in brief: as §4
EJ [12] = assay: Potentiation factor, ratio of IC50 for antiproliferative activity against human EJ138 cells preincubated for 1 hr with CYP null bactosomes to IC50 for antiproliferative activity against human EJ138 cells preincubated for 1 hr with human CYP1A1 expressing bactosomes; format: functional; method in brief: as §3
Cytochrome P450 1A1 [13] = target: T1, Cytochrome P450 1A1; assay: Drug metabolism assessed as recombinant human CYP1A1-mediated metabolite M2 with m/z of 345.1 formation at 50 uM incubated for 1 hr in presence of reconstituted protein system by LC-MS analysis; format: ADME; conditions: recombinant enzyme; method in brief: as §2
Cytochrome P450 1A1 [14] = target: T1, Cytochrome P450 1A1; assay: Drug metabolism assessed as recombinant human CYP1A1-mediated metabolite M3 with m/z of 373.1 formation at 50 uM incubated for 1 hr in presence of reconstituted protein system by LC-MS analysis; format: ADME; conditions: recombinant enzyme; method in brief: as §2
EJ [15] = assay: Antiproliferative activity against human EJ138 cells assessed as inhibition of cell growth preincubated for 1 hr with CYP null bactosomes measured after 96 hrs by MTT assay; format: functional, cell-based; method in brief: as §4
EJ [16] = assay: Antiproliferative activity against human EJ138 cells assessed as inhibition of cell growth preincubated for 1 hr with human CYP1B1 expressing bactosomes measured after 96 hrs by MTT assay; format: functional, cell-based; method in brief: as §4
Cytochrome P450 1A1 [17] = target: T1, Cytochrome P450 1A1; assay: Drug metabolism assessed as recombinant human CYP1A1-mediated metabolite M1 with m/z of 327.1 formation at 50 uM incubated for 1 hr in presence of reconstituted protein system by LC-MS analysis; format: ADME; conditions: recombinant enzyme; method in brief: as §2

CC(C)(C)OC(=O)N1CC(CCl)c2ccccc21 (stereo unspecified) gave an IC50 (CHO [1]) of over 25 µM, an IC50 (RT-112) of over 25 µM and an IC50 (EJ [2]) of over 25 µM. The IC50 (CHO [3]) was over 25 µM.

COc1ccc2[nH]c(C(=O)N3CC(CCl)c4cc(F)ccc43)cc2c1 (stereo unspecified) was tested, and the Drug metabolism (Cytochrome P450 1A1 [4]) was “Metabolite_Detected”, the Drug metabolism (Cytochrome P450 1A1 [5]) was “Metabolite_Detected” and the “Ratio IC50” value (EJ [6]) was 1.3. The “Ratio IC50” value (EJ [7]) was 0.9, the IC50 (EJ [8]) was 3.1 µM and the IC50 (CHO [1]) was 14.8 µM. The IC50 (RT-112) was 5.04 µM, the “Ratio IC50” value (EJ [9]) was 3.1 and the IC50 (EJ [10]) was 16.8 µM. For the same molecule, the IC50 (EJ [11]) was 5.11 µM, the “Ratio IC50” value (EJ [12]) was 5.1 and the IC50 (EJ [2]) was 18.6 µM. The Drug metabolism (Cytochrome P450 1A1 [13]) was “Metabolite_Detected”, the Drug metabolism (Cytochrome P450 1A1 [14]) was “Metabolite_Detected” and the IC50 (CHO [3]) was 6.2 µM. The IC50 (EJ [15]) was 15.8 µM and the IC50 (EJ [16]) was 11.9 µM.

With COc1ccc2[nH]c(C(=O)N3CC(CCl)c4ccc(O)cc43)cc2c1 (stereo unspecified) the IC50 (CHO [1]) was 0.03 µM, the IC50 (RT-112) was 0.055 µM and the Drug metabolism (Cytochrome P450 1A1 [17]) was “Metabolite_Detected”. For the same molecule, the IC50 (EJ [2]) was 0.038 µM and the IC50 (CHO [3]) was 0.035 µM.
